A selection: hits, their analogues and other compounds. The true share with any hit is near 1.9%.
SUMO1-SIM PPI – modulators of human SUMO1-mediated protein-protein interactions. P63165. SUMO1 binding to a labelled peptide, TR-FRET, 1 h. inhibition, % at 20 µM. 360,000 tested, 0.33% active. AID 602429; in the data active = inhibition above about 37%
Target sequence (P63165 whole entry, looked up): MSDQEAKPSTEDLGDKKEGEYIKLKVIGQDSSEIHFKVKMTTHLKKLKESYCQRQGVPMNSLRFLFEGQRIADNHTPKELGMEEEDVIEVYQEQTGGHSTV
LMPTP block – LMPTP (human) inhibition | recombinant LMPTP-A, OMFP fluorogenic substrate, fluorescence intensity | inhibition, % at 20 µM | 360,000 tested, 0.22% active | AID 651560;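 active = compounds that cut the enzyme signal by at least half of the control window in the single-dose screen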
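material = LMPTP-A | quantity = 0.625 nM enzyme | reagent = OMFP substrate, 400 µM final | buffer or medium = Bis-Tris pH 6.0, DTT, detergent | detection = endpoint fluorescence intensity from OMFP dephosphorylation | dosing = single 20 µM dose | read-out basis = % inhibition relative to no-enzyme and uninhibited control wells | control set = no-enzyme and uninhibited controls | timing = 50 min at room temperature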
FAS-TE inh – blocks the thioesterase domain of human fatty acid synthase | recombinant FAS-TE, OMFH fluorogenic substrate, fluorescence endpoint | 360,000 tested, 0.67% active | AID 602261 | inhibition, % at 15 µM | P49327;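 active = compounds whose normalised, plate-corrected inhibition of enzyme fluorescence in the single-dose primary screen is 50% or more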
Scp1 inh – Scp-1 (human) phosphatase inhibition; inhibition, % at 20 µM; Recombinant Scp1, phosphopeptide, malachite green phosphate absorbance; Q9GZU7; 340,000 tested, 0.88% active;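 active = inhibition above about 50% at 20 µM, limit read from the data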
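Material: truncated SCP-1 phosphatase (76-261aa) / Buffer or medium: 50 mM Tris acetate pH 5.5, 0.005% Tween-20, 10 mM MgCl2 / Compound dosing: one concentration, 20 µM, with 1.0% DMSO / Incubation: 45 min room-temperature reaction, 5 min colour, 30 min stabiliser / Detection: colorimetric free-phosphate detection, absorbance 630 nm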
STEP block – blocks human striatal-enriched tyrosine phosphatase; P54829; recombinant STEP, OMFP fluorogenic substrate, fluorescence; inhibition, % at 20 µM; 360,000 tested, 0.25% active;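 active = inhibition at 20 µM, scaled per plate between control wells, above about 37%, limit read from the data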
Target sequence (P54829 whole entry, looked up): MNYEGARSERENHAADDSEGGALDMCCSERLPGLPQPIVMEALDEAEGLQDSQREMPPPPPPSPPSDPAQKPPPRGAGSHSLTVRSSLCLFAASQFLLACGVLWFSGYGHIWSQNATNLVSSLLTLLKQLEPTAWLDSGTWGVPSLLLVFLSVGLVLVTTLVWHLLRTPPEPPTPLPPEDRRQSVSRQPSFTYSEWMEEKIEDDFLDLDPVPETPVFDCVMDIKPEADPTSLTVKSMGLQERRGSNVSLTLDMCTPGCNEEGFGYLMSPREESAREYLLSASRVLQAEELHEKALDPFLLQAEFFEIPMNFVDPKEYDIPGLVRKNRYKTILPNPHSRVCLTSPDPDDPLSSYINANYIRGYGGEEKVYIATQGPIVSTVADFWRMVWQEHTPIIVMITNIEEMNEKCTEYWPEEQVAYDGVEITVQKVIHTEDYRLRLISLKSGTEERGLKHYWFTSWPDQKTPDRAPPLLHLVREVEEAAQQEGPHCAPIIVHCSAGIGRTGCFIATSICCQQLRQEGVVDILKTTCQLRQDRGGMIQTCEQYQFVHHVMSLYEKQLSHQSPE
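Test system: STEP tyrosine phosphatase / Reagent: OMFP at 25 µM / Doses: 20 µM, 1% DMSO / Read-out: percent inhibition scaled to no-enzyme and uninhibited-enzyme controls, plate-pattern corrected / Detection: FITC-channel fluorescence of OMFP product / Medium: Bis-Tris buffer pH 6.0, 2.5 mM DTT, 0.005% Tween 20 / Schedule: 20 min at room temperature, dark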
Scp-1 conf – confirmation of human Scp-1 phosphatase inhibitors; recombinant SCP-1 catalytic domain, phosphate release, malachite green absorbance; 2,500 tested, 61% active; inhibition, % at 20 µM; shares compounds with Scp1 inh; AID 540281
MG interference – colorimetric interference in Scp-1 counter-screen | shares compounds with Scp1 inh | Colorimetric interference counterscreen, malachite green absorbance 630 nm | apparent inhibition (interference), % at 20 µM | 2,500 tested, under 10 active | AID 540313;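 note: compounds added after enzyme reaction finished so only phosphate colour detection is probed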
Scp1 DSF – Scp-1 (human) binding by thermal shift | 1,500 tested, 25% active | shares compounds with Scp1 inh | thermal shift relative to vanadate control, % at 40 µM | AID 540329 | Recombinant SCP1, Sypro Orange thermal shift Tm;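 active = substances whose mean melting-temperature shift, as a percentage of the reference inhibitor's shift, reaches about 5.3%, limit read from the data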
Large screens that a line does not name were inactive (follow-up assays come after a bar, where shown); ! = not confirmed by another sample.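 Rule for the calls, unless noted: active = inhibition of at least 30% at 20 µM; inactive = the rest.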

O=C(CCS(=O)(=O)c1ccc(Br)cc1)NCCc1ccccc1	Scp1 inh 88.0 | Scp-1 conf 62.3 | MG interference inactive | Scp1 DSF inactive
Cc1ccc(NC(=O)CN2CC(C)SC2=NC2CCCCC2)cc1 (configuration not stated)	Scp1 inh 78.7! | Scp-1 conf inactive | MG interference inactive
Cc1nnc(SCC(=O)Nc2cccc(S(=O)(=O)NC3=NCCCCC3)c2)n1Cc1ccccc1	none
COc1ccc(Nc2nc(N3CCCC3)c3ccccc3n2)cc1	LMPTP block 51
O=C1CC(C(=O)Nc2ccc(C(=O)O)cc2)C(c2ccccc2)O1 (configuration not stated)	none
Cc1cccc(NC(=O)CN2C(=O)N/C(=C\c3ccccc3OCc3ccc(C(=O)O)cc3)C2=O)c1	Scp1 inh 85 | Scp-1 conf 74 | MG interference inactive | Scp1 DSF inactive
COc1ccccc1NC(=O)NCCN1CCNC1=O	none | Scp-1 conf inactive | MG interference inactive
Cc1cc(C(=O)OCC(=O)NC2CCCCC2C)c2ccccc2n1 (configuration not stated)	none
O=C(Nc1ccc(-c2ccccc2)cc1)c1ccco1	Scp1 inh 59.2 | Scp-1 conf inactive | MG interference inactive
CNc1ccc(Cl)cc1S(=O)(=O)c1ccccc1[N+](=O)[O-]	none (no result: Scp1 inh)
COc1ccccc1N=NNc1ccccc1OC	none (no result: Scp1 inh)
Cc1cc(C)c2c(c1)NC(c1cc3c(cc1Br)OCO3)C1CC=CC21 (configuration not stated)	none
CCC12CCCN3CCC4(C(=C(C(=O)OC)C1)Nc1ccccc14)C32 (configuration not stated)	Scp1 inh 61.4 | Scp-1 conf inactive | MG interference inactive
CCCCN(CC)Cc1ccc(CNC(=S)Nc2ccc(C)cc2Cl)o1	none
CC(=O)c1ccc(NC(=O)CSc2nnc(-c3ccco3)c(-c3ccco3)n2)cc1	SUMO1-SIM PPI 43.4, LMPTP block 54.0, Scp1 inh 83.4 | Scp-1 conf 58.2 | MG interference inactive | Scp1 DSF 9.4
CCOC(=O)C1CC(CN2C(=O)c3ccccc3C2=O)OC1=O (configuration not stated)	none
CCOC(=O)c1ccc(S(=O)(=O)N2CCC(C(=O)NCC3CCCCC3)CC2)cc1	none
CCOC(=O)c1c(NC(=O)CSc2nnc(C)c(=O)[nH]2)sc(C)c1-c1ccc(C)cc1	SUMO1-SIM PPI 38
O=[N+]([O-])c1ccc2nc(-c3ccccc3)n(OCc3ccc(Cl)cc3)c2c1	Scp1 inh 58.8 | Scp-1 conf 51.0 | MG interference inactive | Scp1 DSF 6.2
Cc1ccsc1/C=N/NC(=O)c1c[nH]c2ccccc12	Scp1 inh 68.5 | Scp-1 conf inactive | MG interference inactive
CCOC(=O)c1c(NC(=O)CSc2nnc(-c3c[nH]c4ccccc34)n2C)sc2c1CCCC2	Scp1 inh 52.6 | Scp-1 conf 32.1 | MG interference inactive | Scp1 DSF inactive
N#Cc1ccc(OCC(=O)Nc2cccc(S(=O)(=O)NC3=NCCCCC3)c2)cc1	Scp1 inh 97 | Scp-1 conf 50 | MG interference inactive | Scp1 DSF inactive
O=C1NC[C@@H](CCCCN2C[C@H](Cc3ccc(O)cc3)N(Cc3ccccc3)C(=O)C2=O)N(Cc2ccccc2)C1=O	none (no result: Scp1 inh, STEP block)
CCOC(=O)CC1(C)OCC(C[N+]2(C)CCCCC2)O1 (configuration not stated)	Scp1 inh 93 | Scp-1 conf 93 | MG interference inactive | Scp1 DSF inactive
C[C@@H]1O[C@H](C2CCCC2)Cc2[nH]c(=S)[nH]c(=O)c21	none (no result: Scp1 inh, STEP block)
CN(C)c1ccc(NC(=O)CCN2C(=O)c3cccc([N+](=O)[O-])c3C2=O)cc1	none
COc1cc(CN2C[C@@H](CO)O[C@@H](n3cnc4c(NCC(C)C)ncnc43)C2)cc(OC)c1OC	none (no result: Scp1 inh)
O=C(O)C1=C(C(=O)O)C2C=CC1C2	Scp1 inh 72.0 | Scp-1 conf 51.6 | MG interference inactive | Scp1 DSF inactive
C[N+]1=C2CCCCCN2C(O)(c2ccccc2)C1 (configuration not stated)	Scp1 inh 96.2 | Scp-1 conf 94.3 | MG interference inactive | Scp1 DSF inactive
O=C(COC(=O)c1ccccc1NCCO)Nc1cccc(S(=O)(=O)NC2=NCCCCC2)c1	Scp1 inh 58 | Scp-1 conf 48 | MG interference inactive | Scp1 DSF inactive
Cc1ccc(S(=O)(=O)N2Cc3ccccc3CC2C(=O)Nc2ccc3c(c2)OCO3)cc1 (configuration not stated)	Scp1 inh 70 | Scp-1 conf 57 | MG interference inactive | Scp1 DSF inactive
NC1=NC(=O)CC(C(=O)NCc2ccccc2)S1 (configuration not stated)	none
COc1ccc(NS(=O)(=O)c2cccc(C(=O)N/N=C/c3c(F)c(F)c(F)c(F)c3F)c2)cc1	Scp1 inh 75 | Scp-1 conf 52 | MG interference inactive | Scp1 DSF 7.3
C[n+]1c2cc(N)ccc2cc2ccc(N)cc21	SUMO1-SIM PPI 78!
O=C(COC(=O)Cc1c[nH]c2ccccc12)Nc1cc(S(=O)(=O)N2CCOCC2)ccc1Cl	none
O=C(COC(=O)c1ccc(S(=O)(=O)N2CCOCC2)cc1)Nc1ccccc1OC(F)F	none
CN(Cc1cnccn1)C(=O)C1CCC(=O)N(CCc2ccc(Cl)cc2)C1 (configuration not stated)	none
CCCn1c2c(c(=N)c3c1CCC3)CCCC2	Scp1 inh 73.9 | Scp-1 conf inactive | MG interference inactive
c1cncc(CN=C2Nc3ccccc3CS2)c1	Scp1 inh 69 | Scp-1 conf inactive | MG interference inactive
CCC1(CC)NC(=O)N(CC(=O)Nc2sc3c(c2C(N)=O)CCC3)C1=O	Scp1 inh 67.7 | Scp-1 conf 60.7 | MG interference inactive | Scp1 DSF 12.2
COc1ccc(-c2csc(NC(=S)NC(=O)/C=C/c3ccco3)n2)cc1OC	SUMO1-SIM PPI 58
Cc1cccc(C)c1NC(=O)C1(C)CN(S(C)(=O)=O)CC(=O)N1CCc1ccccc1F (configuration not stated)	none (no result: FAS-TE inh, Scp1 inh, STEP block)
CC1=CC(C)(C)N(C(=O)CN2C(=O)CCC2=O)c2ccc(C)cc21	none
COc1cccc(C(C)(O)c2nc(-c3cnn(C)c3)cs2)c1 (configuration not stated)	none (no result: Scp1 inh)
CN(C)CCOc1ccccc1-c1ccccc1	Scp1 inh 76 | Scp-1 conf inactive | MG interference inactive
O=C(O)CCCCCn1c(SCc2cc(=O)n3ccccc3n2)nc2ccsc2c1=O	none
COc1ccc(C(=O)O/N=C2\C(=O)N(C)c3ccccc32)cc1	Scp1 inh 52.3 | Scp-1 conf inactive | MG interference inactive

Source: PubChem BioAssay (Sanford-Burnham Center for Chemical Genomics)
